ChEMBL document CHEMBL1122020, “Synthesis and enzymic activity of various substituted pyrazolo[1,5-a]-1,3,5-triazines as adenosine cyclic 3',5'-phosphate phosphodiesterase inhibitors” (J Med Chem, 1982)

Assays:
[1] = target: T1, Phosphodiesterase 4 (Homo sapiens) (UniProt P27815+Q08499+Q07343+Q08493); experiment: Inhibitory activity towards cAMP Phosphodiesterase isolated from rabbit heart; assay type: protein assay; set-up: reference not given here; conditions: Oryctolagus cuniculus; target entry is the homologue from another species
[2] = target: T1, Phosphodiesterase 4 (Homo sapiens); experiment: Inhibitory activity towards cAMP phosphodiesterase isolated from rabbit lung.; assay type: protein assay; set-up: unit not given here; conditions: Oryctolagus cuniculus; target entry is the homologue from another species
Procedure, shortened: (§1)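 PDE prepared as previously described. Each 0.5 mL reaction held 25 µmol Tris-HCl (pH 7.5), 5 µmol MgCl2, 10-75 µg enzyme protein, 350 pmol [8-3H]cAMP (850 cpm/pmol), and at least seven inhibitor concentrations (0.5 µM to 5 mM). 5'-AMP formed was measured at three or more time points (3-12 min) to confirm linear rates. I50 was read graphically from % inhibition versus log inhibitor concentration.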

[3] = target: T1, Phosphodiesterase 4 (Homo sapiens); experiment: Inhibitory activity towards cAMP phosphodiesterase isolated from bovine heart.; assay type: protein assay; set-up: unit not given here; conditions: Bos taurus; target entry is the homologue from another species; procedure, shortened: as §1
Bos taurus [4] = species on record: Bos taurus; experiment: (§2) Inhibition of bovine brain cAMP Phosphodiesterase; set-up: unit not given here; procedure, shortened: as §1
Bos taurus [5] = species on record: Bos taurus
Bos taurus [6] = species on record: Bos taurus; remark: listed apart in the source
[7] = target: T1, Phosphodiesterase 4 (Homo sapiens); experiment: as §2; conditions: Bos taurus; target entry is the homologue from another species; procedure, shortened: as §1
[8] = Inhibition of bovine heart cAMP Phosphodiesterase; set-up: species or system Bos taurus
Procedure, shortened: as §1, with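 “Enzymes” for “PDE”, “described (beef heart, 14 units/mg; rabbit lung, 70 units/mg). The” for “described. Each”, “pH 7.5,” for “(pH 7.5),”, “5'-AMP” for “5'-AMP formed”, “vs” for “versus”, “log” for “log inhibitor”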

[9] = Inhibition of rabbit lung cAMP Phosphodiesterase; set-up: species or system Oryctolagus cuniculus; conditions: read-out: I50
Procedure, shortened: as §1, with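 “Enzymes” for “PDE”, “described (beef heart, 14 units/mg; rabbit lung, 70 units/mg). The” for “described. Each”, “pH 7.5,” for “(pH 7.5),”, “5'-AMP” for “5'-AMP formed”, “vs” for “versus”, “log” for “log inhibitor”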

Structure (SMILES) | Activity [1] | Activity [2] | Activity [3] | also measured
CCSc1nc(SC)nc2c(Br)cnn12 | 2.6 | 13 |  | 
CCCCNc1ncnc2cc(-c3ccccc3)nn12 |  | 13.5 | 2.5 | 
CCCCNc1nc(C)nc2cc(-c3ccccc3)nn12 |  | 11 | 1.7 | 
CCSc1nc(SC)nc2ccnn12 | 3.2 | 8 |  | 
Cc1ncn2nc(-c3ccccc3)c(Br)c2n1 |  | 1.8 | 0.9 | 
CSc1nc(S)n2ncc(Br)c2n1 | 0.68 | 1 |  | 
CCc1nc(CC)n2nc(-c3ccccc3)cc2n1 |  | 20 | 7 | Activity (Bos taurus [4]): 12
Nc1ncnc2c1ncn2[C@@H]1O[C@@H]2COP(=O)(O)O[C@H]2[C@H]1O |  |  |  | Km (Oryctolagus cuniculus): 0.56 µM; Km (Bos taurus [5]): 1.3 µM; Km (Bos taurus [6]): 0.63 µM
CCc1nc(C)nc2c(-c3cccc(C)c3)cnn12 |  |  | 5 | 
CCc1nc(C)nc2cc(-c3ccccc3)nn12 |  | 21 | 4 | 
CCc1ncn2nc(-c3ccccc3)cc2n1 |  | 14 | 0.5 | Activity (Bos taurus [4]): 97
c1ccc(-c2cc3ncnc(N4CCCCC4)n3n2)cc1 |  | 29 | 11 | 
CSc1nc(SC)n2ncc(Br)c2n1 | 1.5 | 5 |  | 
CCc1nc(C)nc2c(Br)c(-c3ccccc3)nn12 |  | 14 | 7 | 
CCCCNc1nc(SC)nc2c(Br)cnn12 | 12.5 | 160 |  | Activity [7]: 18
Cc1nc(C)n2ncc(-c3ccccc3)c2n1 |  | 25 | 3 | Activity (Bos taurus [4]): 40
CCCNc1nc(SC)nc2c(Br)cnn12 | 6.9 | 67 |  | 
CCN(CC)c1ncnc2c(Br)c(-c3ccccc3)nn12 |  | 185 | 40 | 
Cc1nc(-c2ccccc2)n2nc(-c3ccccc3)cc2n1 |  | 10 |  | 
CCc1nc(C)nc2c(Cl)cnn12 |  | 1.8 | 0.8 | 
CCc1nc(CC)n2nc(-c3ccccc3)c(Br)c2n1 |  | 9 | 2 | 
CCN(CC)c1nc(SC)nc2c(Br)cnn12 | 6.2 | 26 |  | 
CSc1nc(OC(C)C)n2ncc(Br)c2n1 | 4 | 1.5 |  | 
CCNc1nc(SC)nc2c(Br)cnn12 | 8 | 40 |  | Activity [7]: 17
CCCNc1ncnc2cc(-c3ccccc3)nn12 |  | 26 | 3.8 | 
CSc1ncnc2cc(-c3ccccc3)nn12 | 7.3 | 11 |  | 
COc1nc(SC)nc2ccnn12 | 0.5 | 0.6 |  | 

Structure (SMILES) | Activity [1] | Activity [2] | Activity [3] | also measured
CSc1nc(C)n2nccc2n1 | 0 | 1.6 |  | 
CCc1nc(C)nc2c(-c3ccccc3)cnn12 |  | 27 | 10 | Activity (Bos taurus [4]): 39
CCN(CC)c1ncnc2cc(-c3ccccc3)nn12 |  | 143 | 57 | Activity (Bos taurus [4]): 146
CCCc1nc(C)nc2c(Br)c(-c3ccccc3)nn12 |  | 8 | 2 | 
COc1nc(SC)nc2c(Br)cnn12 | 3.2 | 9 |  | 
Cc1cccc(-c2cnn3cnc(C)nc23)c1 |  | 1.5 | 0.4 | 
CCOC(=O)c1cnn2c(CC)nc(C)nc12 |  | 0.7 | 1.2 | 
Cc1nc(C)n2nc(-c3ccccc3)cc2n1 |  | 22 | 3.5 | Activity (Bos taurus [4]): 19
Cc1nc(O)n2nc(-c3ccccc3)cc2n1 |  | 1.9 | 0.5 | Activity (Bos taurus [4]): 4.7
CCN(CC)c1nc(SC)nc2ccnn12 | 12.2 | 19 |  | Activity [7]: 12
CCc1nc(C)nc2cc(-c3ccc(OC)cc3)nn12 |  | 16 | 3 | 
CCCc1nc(C)nc2cc(-c3ccccc3)nn12 |  | 10 | 11 | 
CCc1nc(C)nc2c(C#N)cnn12 |  | 1.2 | 1.7 | 
Cc1nc(C)n2nc(-c3ccccc3)c(Br)c2n1 |  | 40 | 3 | 
CCc1nc(C)n2nc(-c3ccccc3)cc2n1 |  | 12 | 2.7 | 
CCc1nc(C)n2nccc2n1 |  | 2.4 | 0.5 | 
CCc1nc(C)nc2ccnn12 |  | 1.1 | 0.7 | 
Cn1c(=O)c2nc[nH]c2n(C)c1=O [THEOPHYLLINE] |  |  |  | Ki [8]: 77 µM; IC50 ([8]; read-out: I50): 90 µM; IC50 [9]: 210 µM
CCc1nc(C)nc2c(Br)cnn12 |  | 2.5 | 1 | 
CCCOc1nc(SC)nc2c(Br)cnn12 | 0.7 | 2.7 |  | 
CCc1nc(CC)n2nc(-c3ccccc3C)cc2n1 |  | 15 | 16 | Activity (Bos taurus [4]): 42
Cc1ncn2nc(-c3ccccc3)cc2n1 |  | 25 | 3 | Activity (Bos taurus [4]): 49
CCc1nc(CC)n2nc(-c3ccc(OC)cc3)cc2n1 |  | 14 | 8 | 
Cc1nc(C)n2nccc2n1 |  | 1 | 0.9 | 
Cc1cccc(-c2cnn3c(C)nc(C)nc23)c1 |  | 14 | 2 | 
CCCNc1nc(SC)nc2ccnn12 | 5.8 | 12 |  | 
